# Screening data deposited in PubChem BioAssay by The Scripps Research Institute Molecular Screening Center.
# Rows were chosen to be rich in hits. Some 2.7% of all compounds tested hit in one or more screens of this group.
# RBBP9 inh: blocks human serine hydrolase RBBP9; recombinant RBBP9, FP-Rh probe fluorescence polarization; inhibition, % at 7.94 µM; 220,000 compounds, 0.2% hits; AID 1515;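 active = inhibition above the campaign mean of all tested compounds plus 3 SD, cut at about 14% in these data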;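 also: plate controls were DMSO wells with RBBP9 for no effect and wells lacking RBBP9 protein for full effect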
# Target sequence (O75884 whole entry, looked up): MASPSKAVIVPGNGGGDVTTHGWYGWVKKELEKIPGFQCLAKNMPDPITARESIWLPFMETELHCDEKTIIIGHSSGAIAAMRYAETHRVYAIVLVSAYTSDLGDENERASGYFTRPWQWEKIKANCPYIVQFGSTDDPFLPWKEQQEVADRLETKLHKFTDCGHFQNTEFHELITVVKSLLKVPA
#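 Assay system: recombinant human RBBP9; Reagent: Serine-hydrolase probe FP-Rh, 375 nM pre-mixing; Doses: 7.94 µM single dose, 0.794% DMSO; Incubation: 30 min then 45 min, 25 °C; Detection: fluorescence polarization (mP), excitation 525 nm, emission 598 nm; Evaluation: percent inhibition from mP, scaled between DMSO and no-protein wells.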
# PRMT1 FP inh: PRMT1 (human) inhibition, primary screen. Q99873. recombinant PRMT1, activity-based probe fluorescence polarization. inhibition, % at 2.79 µM. 370,000 compounds, 1.3% hits. AID 652257;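 active = inhibition above about 21% made by adding two undisclosed values, limit read from the data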
# Target sequence (Q99873 whole entry, looked up): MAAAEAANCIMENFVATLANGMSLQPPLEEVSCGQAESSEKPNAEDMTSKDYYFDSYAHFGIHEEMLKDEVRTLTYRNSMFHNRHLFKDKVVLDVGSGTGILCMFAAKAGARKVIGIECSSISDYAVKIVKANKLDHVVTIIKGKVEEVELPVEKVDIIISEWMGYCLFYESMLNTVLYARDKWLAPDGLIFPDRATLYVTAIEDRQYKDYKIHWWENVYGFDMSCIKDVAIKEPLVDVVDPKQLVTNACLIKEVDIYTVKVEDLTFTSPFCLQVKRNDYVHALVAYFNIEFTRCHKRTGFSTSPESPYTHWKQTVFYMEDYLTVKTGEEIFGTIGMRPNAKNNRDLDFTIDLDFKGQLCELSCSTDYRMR
# PAD4 inh: blocks human protein arginine deiminase 4; Q9UM07; recombinant PAD4, RCA probe fluorescence polarization; inhibition, % at 6.36 µM; 330,000 compounds, 0.41% hits; AID 485272;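 active = percent inhibition above a cutoff equal to the mean of all tested compounds plus 3 SD, cut at about 15% in these data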;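 also: 0% = PAD4 with RCA probe and DMSO and 100% = probe without PAD4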
# SIAE primary: human SIAE inhibition, primary screen; 370,000 compounds, 0.69% hits; SIAE FP-Rh probe binding, fluorescence polarization; inhibition, % at 9.66 µM;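 active = inhibition above a cutoff: mean of compounds within the control limits plus 3 SD of those, cut at about 17% in these data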;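 also: 0% = plate median of compound wells and 100% = probe without SIAE protein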
# GSTO1 counter: blocks human GSTO1 in RBBP9 counter-screen. AID 1974. 300,000 compounds, 1.1% hits. inhibition, % at 5.96 µM. recombinant GSTO1, activity-based probe fluorescence polarization;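 active = inhibition above the campaign mean inhibition plus 3 SD, cut at about 35% in these data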;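 also: 0% = GSTO1-1 with DMSO and 100% = wells lacking GSTO1-1 enzyme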
# SIAE inh conf: human SIAE inhibition, confirmation; shares compounds with SIAE primary; SIAE FP-Rh activity-based probe, fluorescence polarization; inhibition, % at 9.66 µM; 2,300 compounds, 13% hits; AID 1117263;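 active = mean inhibition of the replicates above the hit cutoff set in the primary screen, cut at about 17% in these data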;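 also: 0% = SIAE with DMSO and probe and 100% = probe without SIAE; inhibitors lower polarization as more probe stays unbound to SIAE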
# Starred values were filed as active, the others as inactive; . = no result given; ! = repeats disagree.
SMILES,RBBP9 inh,PRMT1 FP inh,PAD4 inh,SIAE primary,GSTO1 counter,SIAE inh conf
CCCOc1ccc2c(c1)C(=NN=C(N)N)c1cc(OCCC)ccc1-2,.,1,2,18*,-6,16
Cc1ccc2cc(CCNC(=O)CCCc3ccccc3)c(=O)[nH]c2c1,.,-3,-4,-6,0,.
COc1ccc(N2CCC(CNC(=S)Nc3c(C)cc(C)cc3C)C2)cc1 (stereo not drawn),-8,6,2,18*,6,6
CCC1CCC(N2CCN(c3ccc(F)cc3)CC2)CC1 (stereo not drawn),.,-6,.,17*,.,0
NC(=O)C1CCN(c2ncc(Br)s2)CC1,.,22*,.,21*,.,4
Cc1ccc(C2(C)NC(=O)N(CC(=O)Nc3ccc(N4CCOCC4)cc3N3CCOCC3)C2=O)cc1 (stereo not drawn),.,-1,1,19*,9,1
COc1ccc(NC(=O)c2ccc(-c3ccc([N+](=O)[O-])cc3)o2)cc1OC,-3,1,-3,19*,5,6
O=C(NNc1ccccc1C(F)(F)F)c1sccc1Br,8,-4,0,25*,3,-3
COc1ccccc1CCNC(=O)c1c(N)[nH]c(C(=O)c2ccccc2)c1-c1ccc(Br)cc1,.,-5,.,18*,.,2
C=CCN(CC=C)C(=S)NC(=O)c1ccc([N+](=O)[O-])cc1,-2,3,-3,-7,7,.
Cc1ccc(/C=N/n2c(-c3ccccc3)n[nH]c2=S)cc1,.,16,6,-2,4,.
Cc1nn(C(=O)c2ccc([N+](=O)[O-])cc2)c(C)c1Br,0,3,2,-5,3,.
COC(=O)c1sc(N/N=C/c2ccc(C(C)C)cc2)nc1C,.,-2,-2,23*,5,7
CCCNC(=O)Cn1nc(C)n2c(cc3cc(F)ccc32)c1=O,.,-2,.,3,.,.
O=C(O)[C@@H]1[C@H]2C[C@H]3c4[nH]c5ccccc5c4CCN3C[C@@H]2CC[C@@H]1O,.,18,0,24*,6,15
CCC(=O)Nc1cc2nn(-c3ccc(C)cc3)nc2cc1C,-4,-3,-3,5,8,.
Nc1nc(SCC(=O)Nc2cccc([N+](=O)[O-])c2)n[nH]1,.,-3,-1,-5,.,.
CNC(=S)N/N=C/c1cn(CCOc2cccc(OC)c2)c2ccccc12,-5,-3,4,22*,2,7
Cc1cc(-n2c(C)cc(C(=O)CSc3nnnn3-c3ccccc3)c2C)no1,-17,4,2,-10,30,.
Cc1cc2nc(C)c(Cl)c(=O)n2[nH]1,-2,-2,3,35*,8,-1
CNC(=O)C1=C(C)n2c(nc3ccccc32)NC1c1ccc(OC)cc1 (stereo not drawn),-2,0,9,1,5,.
O=C(CN1C(=O)/C(=C2/SC(=S)N(CCS(=O)(=O)O)C2=O)c2ccccc21)Nc1cccc(Br)c1,.,6,-7,18*,.,5
CN(C)c1ccc(C(=O)Nc2nnc(-c3ccc(Cl)cc3)o2)cc1,-9,-3,6,18*,36*,5
O=C(Oc1cccc(-n2cnnn2)c1)C1CCCCC1,0,-1,-6,23*,-5,17*
COc1ccc(NS(=O)(=O)c2cccs2)cc1S(=O)(=O)N1CCCCC1,.,-1,-1,19*,9,0
SMILES,RBBP9 inh,PRMT1 FP inh,PAD4 inh,SIAE primary,GSTO1 counter,SIAE inh conf
O=C(/C=C/c1ccc(O)c(O)c1)c1ccc(S(=O)(=O)N2CCCCCC2)cc1,-22,3,-1,45*,2,-2
CCOCCCNC(=S)Nc1ccc2nc(N3CCOCC3)cc(C)c2c1,.,0,-20,17*,13,2
Cc1cc(C(=O)COC(=O)C(C)NC(N)=O)c(C)n1Cc1ccco1 (stereo not drawn),-8,-1,-2,-3,19,.
COc1ccc(NC(=S)NNC(=O)c2cccs2)cc1,4,4,0,18*,4,1
COc1ccc(NC(=O)N(C)C[C@H]2Oc3c(NC(=O)c4ccncc4)cccc3C(=O)N([C@H](C)CO)C[C@@H]2C)cc1,.,-4,2,23*,.,2
O=C1CC(N2CCOCC2)C(=O)N1c1cccc(Cl)c1 (stereo not drawn),-5,10,-6,-1,1,.
Cc1ccc(C2C3=C(CC(C)(C)CC3=O)NC3=C2C(=O)c2ccccc23)cc1 (stereo not drawn),3,4,5,19*,2,11
CC(C)CCNC(=O)CCc1nnc2ccc(N3CCC(C)CC3)nn12,.,0,-1,-2,1,.
COc1cc(/C=N/Nc2nc3ccccc3[nH]2)ccc1O,7,-3,-1,18*,2,0
CC1CCC2(CCC(=O)N2CCCOC(=O)NC(C)(C)C)CC1 (stereo not drawn),.,2,.,47*,.,-5
CNC(=S)Nc1cc(C(=O)N2CCCC2)ccc1N1CCCC1,-2,-3,-1,8,-1,.
COCCn1c(SCC(=O)Nc2ccc3c(c2)OCCO3)nnc1-c1ccncc1,.,0,6,-3,.,.
CCOC(=O)CCNC(=O)Nc1ccc2nc(C)n(Cc3ccccc3Cl)c(=O)c2c1,-9,-2,-1,-2,2,.
C[C@]1(C(=O)NCCN2CCOCC2)C=C[C@@H](Cc2ccccc2)N1C(=O)c1ccccc1,-7,-3,-1,21*,1,-2
C=CC[C@H]1Cc2c(cccc2[N+](=O)[O-])[C@H](CC=C)N1,2,4,-15,-4,2,.
COCc1cc(N2CCNC[C@@H]2C)ccc1N1CCN(Cc2ccccc2)[C@H](C)C1,.,-2,.,17*,.,4
CCCCC[C@@H]1C=C(C(=O)O)[C@H](c2ccc(Cl)c(Cl)c2)N1S(=O)(=O)c1ccc(C)cc1,.,3,-3,-18,.,.
CC(=O)N/C(=C\c1ccccc1)C(=O)OCC(=O)Nc1ccc(C)c(S(=O)(=O)N(C)C)c1,.,2,3,21*,.,1
Oc1ccc(Cl)c2cccnc12,.,2,.,4,.,.
O=C(Nc1nnc(-c2cccs2)o1)c1ccco1,-3,7,-2,19*,1,4
CCc1nnc(NC(=O)CSc2nc3[nH]c(=O)cc(O)c3s2)s1,.,7,-4,4,.,.
